# HIF act = HIF pathway transcriptional activation | U2OS HRE-luciferase reporter, luminescence; normalized: DMSO 0%, desferrioxamine 100% | activation, % at 7.5 µM (by protocol) | 300,000 tested, 0.32% active;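 active = mean activation of at least 10% of the iron chelator positive control signal, with at least half of replicates also reaching 10%; inconclusive = mean and replicate majority disagree about reaching 10%; inactive = mean and most replicates under 10%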
# PolyA inh = yeast polyadenylation inhibition | activity score, % at 12 µM | 300,000 tested, 0.02% active | AID 1875 | S. cerevisiae SKY197-pL101 polyadenylation reporter, beta-gal luminescence; efflux-impaired pdr1/pdr3 knockout yeast; score 100 = 6 SD above DMSO;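 active = lowest replicate activity score at least 50, where 100 means six control SD above control mean; inconclusive = lowest score under 50 but half or more replicates reach 50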;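 also: yeast exposed to compound for 9 h at 30 °C; higher score means more reporter readthrough which indicates perturbed polyadenylation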
# T cruzi repl = T. cruzi replication inhibition | T. cruzi beta-gal in NIH3T3, luminescence, 90 h | inhibition, % (no concentration beside the values) | 300,000 tested, 1.4% active;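 active = mean inhibition across valid replicates above about 55%, limit read from the data; inconclusive = mean below that limit but half or more replicates reach it; inactive = mean below it, under half of replicates reach it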;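 also: signal also drops with host cell toxicity which is not excluded here; 0% = plate median of DMSO wells and 100% = zero luminescence signal; higher percent means less beta-gal luminescence so fewer parasites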
#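 Assay system: NIH/3T3 fibroblasts plus reporter T. cruzi. Amount: NIH/3T3 cells, 5,000 per well. Buffer or medium: DMEM, 2% fetal bovine serum. Doses: compound pinned at 50 nL/well, DMSO. Schedule: ≥90 h infection period, 3 h prior cell attachment. Signal: luminescent β-galactosidase signal after 60 min lysis. Read-out: parasite load inhibition, %.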
# Beta apoptosis = beta cell apoptosis inhibition; protection from apoptosis, % (concentration not given with the values); 300,000 tested, 0.8% active; INS-1E cytokine-induced death, ATP luminescence, 48 h; percent of positive-control rescue, neutral wells zero; AID 435005;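 active = Every replicate reaches about 75%, or at least half do and their mean reaches it too, limit read from the data; inconclusive = At least half of replicates reach the limit but their mean does not; inactive = Under half of replicates reach the limit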;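 also: 0% = cytokine-treated negative control wells and 100% = positive control rescue; higher means more ATP so stronger rescue from cytokine killing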
# CSC inhib = cancer stem cell inhibition | cancer stem cell-like cells viability, luminescence | inhibition, % at 7.5 µM | 300,000 tested, 1.1% active; in the data active = inhibition above about 75%; inconclusive = no clear call, values can overlap the other calls; tested in HMLE shEcad cells
# Calb FLC = C. albicans growth modulation with fluconazole; C. albicans CaCi-2 (fluconazole-resistant clinical isolate) + fluconazole, Alamar Blue growth, 48 h; growth inhibition, % (test concentration not listed); 300,000 tested, 0.57% active;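 active = growth inhibition above about 58% in most replicates, limit read from the data, passing the limit was not always enough; inconclusive = exactly half the replicates above a set limit; inactive = most replicates below a set limit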;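 also: all wells also contain fluconazole at 8 µg/ml as a sub-toxic cotreatment; 0% = median of DMSO wells and 100% = median of geldanamycin control wells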
# * hit, by the source's call; ? = inconclusive; . = no result given. A selection: hits, their analogues and other compounds. The true share with any hit is near 3.1%.
SMILES,HIF act,PolyA inh,T cruzi repl,Beta apoptosis,CSC inhib,Calb FLC
COc1ccc(N2CCN(C(=O)CSc3nc(C)cs3)CC2)cc1,1.2,-1.7,-7.2,-3.1,7.1,0.2
O=C(N/N=C/c1ccc(F)cc1)c1ccc(Br)cc1,1.3,15.9,3.9,3.5,8.7,?
O=C(c1ccc(Cl)cc1)C(CN1CCCCC1)c1ccccc1 (stereo unspecified),5.3,-94.2,32.3,91.3*,94.9*,2.6
COc1ccc(-c2sc3ccc(OC)cc3c2-c2ccc(OC)nc2)cc1,.,.,.,3.9,44.7,.
O=C(Nc1ccc2c(c1)OCO2)c1cc(-c2ccc(O)cc2)on1,-19.1,-12.5,54.9*,.,101.2*,-11.3
Cc1ccc(NC(=O)NC2CCCCCCC2)c(C)c1,.,.,.,3.8,-0.9,112.3*
O=C(Nc1ccncc1)c1ccc2ncsc2c1,1.1,5.5,0.2,10.8,.,1.7
O=C(NC1C/C(=N/O)c2cc3c(cc21)OCO3)C(F)(F)F (stereo unspecified),-0.6,7.2,-8.0,-0.9,.,?
Brc1ccccc1OCCCCCN1CCCC1,0.2,-3.3,56.7*,11.2,-14.0,-15.1
O=C(Nc1ccc2c(c1)OCO2)c1ccc(COc2ccc3c(c2)CCC3)o1,1.7,0.7,11.8,-2.7,86.1*,-1.4
CCN(CC(=O)NC(C)(C)C)C(=O)CCl,-0.4,21.1,-6.0,-4.5,-4.4,-14.7
CC1CCCCN1S(=O)(=O)c1ccc(NC(=O)c2cccc(-n3cnnn3)c2)cc1 (stereo unspecified),-0.1,-3.3,-6.4,-1.7,.,90.8*
Cc1ccc(S(=O)(=O)/N=C(/c2ccc(F)cc2)N2CCCCC2)cc1,1.3,2.7,-5.4,2.2,-3.6,29.0
COc1cc(/C=C/c2ccc3cccc(O)c3n2)ccc1O,4.1,-26.6,22.1,19.7,75.3*,-6.6
Oc1ccc(-n2nnnc2SCc2ccccc2Br)cc1,-2.1,-5.5,-5.6,.,.,2.9
COc1ccc(C2NCCc3c2[nH]c2ccccc32)cc1COc1ccc(F)cc1 (stereo unspecified),-0.2,2.8,48.8,104.4*,?,3.4
COc1cc(F)cc(-c2ccc3c(c2)c(-c2cccs2)c(-c2cc(OC)cc(OC)c2)n3C)c1,.,.,.,1.0,?,.
COC(=O)/C(=N\Nc1ccc(Cl)cc1)Sc1nnc(-c2ccc(OC)cc2)n1C,-0.7,-48.4,17.6,-3.0,-13.2,84.1*
CN(C)CCNC(=O)c1cc2c(s1)-c1ccc(Cl)cc1SC2,-6.3,-4.1,40.2,-8.5,102.3*,4.2
CCCCC[n+]1cccc2c3ccccc3ccc21,0.5,-8.7,73.2*,110.2*,12.9,-15.7
Cc1ccc(Cl)cc1N1CCN(C(=O)c2cn(C)c(=O)c3c2c2ccccc2n3C)CC1,-0.3,-3.4,52.0,.,88.1*,-11.0
COc1cc(C(=O)Oc2c(OC)cc(C(=S)N3CCOCC3)cc2OC)cc(OC)c1OC,0.7,13.7,7.5,-11.6,-21.0,-0.6
CCOc1ccc(C(=O)Nc2ccc(NC(=O)c3ccccc3)cc2)cc1Br,1.6,9.2,-3.4,.,-3.7,5.1
COc1ccc(C(O)(C(=O)NNc2ccc(C)cc2)c2cccs2)cc1 (stereo unspecified),-0.7,-4.4,-29.6,-5.8,.,109.6*
O=C(O)C1Nc2c(O)cc(Cl)c([N+](=O)[O-])c2C2C=CCC12 (stereo unspecified),0.1,1.9,-4.3,6.5,-7.9,9.0
SMILES,HIF act,PolyA inh,T cruzi repl,Beta apoptosis,CSC inhib,Calb FLC
O=C(Oc1ccc(Cl)c2cccnc12)N1CCOCC1,0.1,-4.4,-5.0,-4.9,-9.4,-7.7
COc1ccccc1CNc1ncnc2cc(Cl)ccc12,0.4,-23.6,20.6,.,.,-6.2
Cc1cc(C)c(S(=O)(=O)N2CCOC2CNC(=O)C(=O)NCc2cccnc2)c(C)c1 (stereo unspecified),-0.1,7.9,0.3,-5.2,-14.0,?
CSc1nc(Oc2ccc(C)cc2)cc(C(F)(F)F)n1,0.0,20.8,5.3,4.6,-2.3,4.0
Cc1ccc(/C=C2\CC(C)CC3=C2NC(=S)NC3c2ccc(C)cc2)cc1 (stereo unspecified),0.3,1.2,13.6,-6.3,14.1,-3.6
Cc1cc(/C=C2/C(=O)NN(c3ccccc3)C2=O)c(C)n1-c1cccc(O)c1,0.3,-16.2,-26.1,-5.4,20.9,-49.5
Cc1c(CCOC(=O)C23CC4CC(CC(C4)C2)C3)sc[n+]1Cc1ccccc1,0.4,-7.2,1.0,10.1,44.8,57.2
CC1CC2=C(NC(=S)NC2c2cccc(F)c2)/C(=C/c2cccc(F)c2)C1 (stereo unspecified),0.5,9.9,58.6*,.,.,-24.0
O=C(Cc1ccc(Cl)cc1)Nc1ncc([N+](=O)[O-])s1,3.0,-9.6,93.7*,.,.,59.8
CC(C)CCNC(=O)C(c1ccco1)N(Cc1ccccc1)C(=O)c1snc(C(N)=O)c1N (stereo unspecified),-0.7,-1.5,13.8,.,-7.9,10.6
Cc1cc(C(=O)N/N=C/c2cc(N=Nc3ccccc3)ccc2O)n[nH]1,18.7*,-29.4,45.4,83.3*,108.7*,-0.9
O=C(Nc1cccc(NC(=O)c2ccccc2Cl)c1)c1ccc([N+](=O)[O-])o1,-1.5,-20.4,29.4,96.1*,43.6,79.5*
CCOC(=O)c1c(NC(=O)Nc2ccc(Cl)cc2)sc(C)c1C,-2.1,10.5,-0.7,-12.6,-11.2,0.5
COC(=O)C1=C(C)N(Cc2ccccc2)C(=NCc2cccc(C(F)(F)F)c2)N[C@H]1c1cccc(F)c1,-3.1,18.8,45.2,111.3*,110.5*,?
CC(C)(C)C(=O)Nc1ccc(C(=O)NNC(=O)Cc2ccccc2)cc1,0.1,11.5,-13.6,-3.0,-2.1,-11.1
Cc1cccc(CN2CCN(C(C)C(=O)NC(C)c3ccccc3)CC2)c1 (stereo unspecified),-4.4,0.0,27.7,-13.0,1.4,-3.2
N=c1c2c(-c3ccccc3)c(-c3ccccc3)n(Cc3ccco3)c2ncn1CCN1CCOCC1,-0.1,-7.5,67.1*,3.1,-3.6,-1.7
O=C(CCN1C(=O)/C(=C/c2ccccc2F)SC1=S)NC1C=CS(=O)(=O)C1 (stereo unspecified),0.2,1.7,11.7,-11.7,7.9,-2.7
O=C1[C@H]2[C@@H](c3ccc(F)cc3)N3C(=O)N(c4cccc(Br)c4)C(=O)[C@@]3(Cc3ccc(Cl)cc3)[C@H]2C(=O)N1C1CCCCC1,1.2,-1.2,41.1,31.0,17.6,15.7

# From PubChem BioAssay
